Results reported in ChEMBL document CHEMBL4382192, “Discovery of a potent dual ALK and EGFR T790M inhibitor” (Eur J Med Chem, 2017).

Legend:
[1] = Cmax in mouse at 10 mg/kg, po; assay type: ADME, organism-based; design: dose 10 mg/kg, route oral; conditions: in vivo
[2] = Oral bioavailability in mouse at 10 mg/kg; assay type: ADME, organism-based; conditions: in vivo
[3] = tested on: Tyrosine-protein kinase ABL1 (Homo sapiens), P00519 [H396P]; test: Binding affinity to human phosphorylated ABL1 H396P mutant (S229 to K512 residues) expressed in mammalian expression system assessed as residual binding level at 1 uM by Kinomescan method relative to control
Procedure, shortened: (§1)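 Kinome-wide selectivity panel run by the KINOMEscan method, with the test compound at a single concentration of 1 μM. Wild-type and mutant kinases were profiled in the same screen.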

[4] = target: Aurora kinase A (Homo sapiens) (UniProt O14965); test: Binding affinity to wild-type human partial length AURKA (E122 to K401 residues) expressed in mammalian expression system assessed as residual binding level at 1 uM by Kinomescan method relative to control
Aurora kinase A (Homo sapiens), sequence (O14965 whole entry, the tested form may be a part): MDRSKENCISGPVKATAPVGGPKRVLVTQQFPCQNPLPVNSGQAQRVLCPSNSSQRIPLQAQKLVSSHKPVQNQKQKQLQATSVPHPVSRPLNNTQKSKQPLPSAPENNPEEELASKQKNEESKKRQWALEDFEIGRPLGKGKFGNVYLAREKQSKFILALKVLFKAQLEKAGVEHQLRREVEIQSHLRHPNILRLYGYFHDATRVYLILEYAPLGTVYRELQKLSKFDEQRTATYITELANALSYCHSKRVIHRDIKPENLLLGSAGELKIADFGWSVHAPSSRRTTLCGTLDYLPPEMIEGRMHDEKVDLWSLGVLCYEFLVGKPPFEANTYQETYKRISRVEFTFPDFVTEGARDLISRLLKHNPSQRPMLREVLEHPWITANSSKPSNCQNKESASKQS

[5] = target: Aurora kinase B (Homo sapiens) (UniProt Q96GD4); test: Binding affinity to wild-type human partial length AURKB (D25 to A303 residues) expressed in mammalian expression system assessed as residual binding level at 1 uM by Kinomescan method relative to control
[6] = target: Cyclin-dependent kinase 2 (Homo sapiens) (UniProt P24941); test: Binding affinity to wild-type human full length CDK2 (M1 to L298 residues) expressed in bacterial expression system assessed as residual binding level at 1 uM by Kinomescan method relative to control
[7] = target: Serine/threonine-protein kinase Chk1 (Homo sapiens) (UniProt O14757); test: Binding affinity to wild-type human partial length CHEK1 (M1 to G289 residues) expressed in bacterial expression system assessed as residual binding level at 1 uM by Kinomescan method relative to control
[8] = target: Macrophage colony-stimulating factor 1 receptor (Homo sapiens) (UniProt P07333); test: Binding affinity to wild-type human partial length autoinhibited CSF1R (Y538 to S939 residues) expressed in mammalian expression system assessed as residual binding level at 1 uM by Kinomescan method relative to control
Macrophage colony-stimulating factor 1 receptor (Homo sapiens), sequence (P07333 whole entry, the tested form may be a part): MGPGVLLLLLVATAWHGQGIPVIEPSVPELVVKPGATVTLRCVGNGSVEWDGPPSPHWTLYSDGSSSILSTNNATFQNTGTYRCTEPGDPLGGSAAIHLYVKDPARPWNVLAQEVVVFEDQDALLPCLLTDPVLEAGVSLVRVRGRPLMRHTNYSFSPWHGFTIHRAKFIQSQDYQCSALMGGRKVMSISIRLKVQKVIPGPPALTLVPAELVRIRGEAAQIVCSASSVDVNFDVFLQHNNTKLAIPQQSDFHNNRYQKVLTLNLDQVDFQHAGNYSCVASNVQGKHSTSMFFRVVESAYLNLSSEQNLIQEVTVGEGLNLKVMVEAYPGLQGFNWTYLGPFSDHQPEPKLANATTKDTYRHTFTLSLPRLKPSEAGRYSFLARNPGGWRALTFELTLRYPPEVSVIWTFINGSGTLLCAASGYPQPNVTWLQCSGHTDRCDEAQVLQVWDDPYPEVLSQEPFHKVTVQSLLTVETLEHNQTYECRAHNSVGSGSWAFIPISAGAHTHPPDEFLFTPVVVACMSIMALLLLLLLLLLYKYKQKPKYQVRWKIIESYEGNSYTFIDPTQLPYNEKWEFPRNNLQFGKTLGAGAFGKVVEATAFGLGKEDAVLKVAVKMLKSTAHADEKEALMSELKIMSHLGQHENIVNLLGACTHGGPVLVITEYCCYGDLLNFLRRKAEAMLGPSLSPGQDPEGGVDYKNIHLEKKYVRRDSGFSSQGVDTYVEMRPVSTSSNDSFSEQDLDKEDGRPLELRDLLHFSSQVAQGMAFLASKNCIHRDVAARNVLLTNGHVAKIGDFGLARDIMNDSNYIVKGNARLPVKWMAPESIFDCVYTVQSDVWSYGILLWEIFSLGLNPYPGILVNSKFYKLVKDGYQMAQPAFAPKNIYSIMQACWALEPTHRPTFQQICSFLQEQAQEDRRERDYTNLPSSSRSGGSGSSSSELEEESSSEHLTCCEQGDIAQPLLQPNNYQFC

[9] = tested on: Epidermal growth factor receptor (Homo sapiens), P00533 [L858R]; test: Binding affinity to human partial length EGFR L858R mutant (R669 to V1011 residues) expressed in bacterial expression system assessed as residual binding level at 1 uM by Kinomescan method relative to control; procedure, shortened: as §1
[10] = target: Mitogen-activated protein kinase 4 (Homo sapiens) (UniProt P31152); test: Binding affinity to wild-type human partial length ERK4 (M1 to L365 residues) expressed in bacterial expression system assessed as residual binding level at 1 uM by Kinomescan method relative to control
Mitogen-activated protein kinase 4 (Homo sapiens), sequence (P31152 whole entry, the tested form may be a part): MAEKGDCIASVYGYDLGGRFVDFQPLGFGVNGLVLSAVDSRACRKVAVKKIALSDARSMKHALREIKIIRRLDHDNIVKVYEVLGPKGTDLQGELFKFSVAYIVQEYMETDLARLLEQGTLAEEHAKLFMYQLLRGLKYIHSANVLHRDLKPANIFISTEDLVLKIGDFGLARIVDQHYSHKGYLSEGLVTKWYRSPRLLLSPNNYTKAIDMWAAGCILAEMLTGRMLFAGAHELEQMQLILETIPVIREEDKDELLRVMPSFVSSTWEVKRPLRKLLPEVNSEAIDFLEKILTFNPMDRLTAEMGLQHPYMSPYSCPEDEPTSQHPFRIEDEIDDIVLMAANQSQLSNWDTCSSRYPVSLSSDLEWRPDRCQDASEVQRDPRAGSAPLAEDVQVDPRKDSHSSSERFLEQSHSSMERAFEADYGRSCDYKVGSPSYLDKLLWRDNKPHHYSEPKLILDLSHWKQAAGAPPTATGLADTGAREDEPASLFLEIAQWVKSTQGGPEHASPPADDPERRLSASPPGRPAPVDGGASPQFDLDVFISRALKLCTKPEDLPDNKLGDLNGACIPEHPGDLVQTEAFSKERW

[11] = target: Inhibitor of nuclear factor kappa-B kinase subunit beta (Homo sapiens) (UniProt O14920); test: Binding affinity to wild-type human full length IKK-beta (M1 to S756 residues) expressed in mammalian expression system assessed as residual binding level at 1 uM by Kinomescan method relative to control
Procedure, shortened: (§2)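 Single-point kinome-wide KINOMEscan binding panel, test compound at 1 μM, run by the provider's standard protocol.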

[12] = target: Tyrosine-protein kinase Lck (Homo sapiens) (UniProt P06239); test: Binding affinity to wild-type human partial length LCK (R207 to P509 residues) expressed in bacterial expression system assessed as residual binding level at 1 uM by Kinomescan method relative to control
Tyrosine-protein kinase Lck (Homo sapiens), sequence (P06239 2-509 limits assumed): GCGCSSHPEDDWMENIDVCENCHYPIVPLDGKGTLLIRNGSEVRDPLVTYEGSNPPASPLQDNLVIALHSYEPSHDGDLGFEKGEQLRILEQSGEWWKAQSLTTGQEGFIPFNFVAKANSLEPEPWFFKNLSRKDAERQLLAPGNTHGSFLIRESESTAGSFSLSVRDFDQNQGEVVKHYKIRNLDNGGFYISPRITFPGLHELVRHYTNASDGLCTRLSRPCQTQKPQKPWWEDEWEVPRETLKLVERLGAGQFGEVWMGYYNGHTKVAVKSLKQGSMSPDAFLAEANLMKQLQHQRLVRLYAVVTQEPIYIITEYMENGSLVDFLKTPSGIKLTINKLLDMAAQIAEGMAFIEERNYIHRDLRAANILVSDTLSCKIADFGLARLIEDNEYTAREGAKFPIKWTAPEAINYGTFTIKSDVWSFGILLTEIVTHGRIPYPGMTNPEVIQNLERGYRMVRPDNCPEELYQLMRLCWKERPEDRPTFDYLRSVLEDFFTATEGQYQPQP

[13] = target: MAP/microtubule affinity-regulating kinase 3 (Homo sapiens) (UniProt P27448); test: Binding affinity to wild-type human full length MARK3 (M1 to L729 residues) expressed in bacterial expression system assessed as residual binding level at 1 uM by Kinomescan method relative to control; procedure, shortened: as §2
[14] = target: Serine/threonine-protein kinase MRCK beta (Homo sapiens) (UniProt Q9Y5S2); test: Binding affinity to wild-type human partial length MRCKB (L56 to S417 residues) expressed in bacterial expression system assessed as residual binding level at 1 uM by Kinomescan method relative to control
[15] = target: Serine/threonine-protein kinase 4 (Homo sapiens) (UniProt Q13043); test: Binding affinity to wild-type human full length MST1 (M1 to F487 residues) expressed in bacterial expression system assessed as residual binding level at 1 uM by Kinomescan method relative to control; procedure, shortened: as §2
[16] = target: Serine/threonine-protein kinase N1 (Homo sapiens) (UniProt Q16512); test: Binding affinity to wild-type human partial length PKN1 (E598 to C948 residues) expressed in bacterial expression system assessed as residual binding level at 1 uM by Kinomescan method relative to control
[17] = target: Protein kinase C eta type (Homo sapiens) (UniProt P24723); test: Binding affinity to wild-type human partial length PRKCH (S324 to P683 residues) expressed in bacterial expression system assessed as residual binding level at 1 uM by Kinomescan method relative to control
[18] = target: Ribosomal protein S6 kinase alpha-5 (Homo sapiens) (UniProt O75582); test: Binding affinity to wild-type human partial length N-terminal RPS6KA5 kinase domain 1 expressed in bacterial expression system assessed as residual binding level at 1 uM by Kinomescan method relative to control
Ribosomal protein S6 kinase alpha-5 (Homo sapiens), sequence (O75582 whole entry, looked up, the tested form may be a part): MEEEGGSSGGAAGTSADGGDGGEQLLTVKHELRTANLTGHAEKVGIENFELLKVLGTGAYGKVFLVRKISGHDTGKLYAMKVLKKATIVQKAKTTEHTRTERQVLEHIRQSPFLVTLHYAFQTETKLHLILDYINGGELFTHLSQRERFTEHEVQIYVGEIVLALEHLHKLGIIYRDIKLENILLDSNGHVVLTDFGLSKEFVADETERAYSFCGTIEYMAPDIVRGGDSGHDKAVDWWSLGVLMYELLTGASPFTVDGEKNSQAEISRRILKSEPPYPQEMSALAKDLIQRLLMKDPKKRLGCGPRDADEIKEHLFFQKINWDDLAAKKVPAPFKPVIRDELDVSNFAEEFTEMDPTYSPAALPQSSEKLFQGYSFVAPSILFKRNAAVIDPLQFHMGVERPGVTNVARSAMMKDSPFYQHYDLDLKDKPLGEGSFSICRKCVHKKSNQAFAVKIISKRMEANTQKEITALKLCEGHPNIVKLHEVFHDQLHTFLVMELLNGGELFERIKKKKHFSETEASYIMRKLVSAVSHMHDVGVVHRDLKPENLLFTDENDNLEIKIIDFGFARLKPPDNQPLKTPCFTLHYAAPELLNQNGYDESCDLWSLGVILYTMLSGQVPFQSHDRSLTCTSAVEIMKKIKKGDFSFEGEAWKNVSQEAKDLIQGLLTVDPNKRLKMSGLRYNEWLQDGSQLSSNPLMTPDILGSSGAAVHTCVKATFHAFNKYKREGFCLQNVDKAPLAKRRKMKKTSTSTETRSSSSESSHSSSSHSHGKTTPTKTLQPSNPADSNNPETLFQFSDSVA

[19] = target: Ribosomal protein S6 kinase alpha-6 (Homo sapiens) (UniProt Q9UK32); test: Binding affinity to wild-type human partial length C-terminal RSK4 kinase domain 2 (I401 to Y711 residues) expressed in bacterial expression system assessed as residual binding level at 1 uM by Kinomescan method relative to control
[20] = target: TGF-beta receptor type-2 (Homo sapiens) (UniProt P37173); test: Binding affinity to wild-type human partial length TGFBR2 (I218 to K567 residues) expressed in bacterial expression system assessed as residual binding level at 1 uM by Kinomescan method relative to control
[21] = target: Serine/threonine-protein kinase WNK4 (Homo sapiens) (UniProt Q96J92); test: Binding affinity to wild-type human partial length WNK4 (A31 to D461 residues) expressed in mammalian expression system assessed as residual binding level at 1 uM by Kinomescan method relative to control
[22] = target: Receptor tyrosine-protein kinase erbB-2 (Homo sapiens, UniProt P04626); test: Inhibition of recombinant His-tagged human ErbB2 cytoplasmic domain expressed in baculovirus expression system by Z-LYTE assay
Receptor tyrosine-protein kinase erbB-2, sequence (P04626 whole entry, the tested form may be a part): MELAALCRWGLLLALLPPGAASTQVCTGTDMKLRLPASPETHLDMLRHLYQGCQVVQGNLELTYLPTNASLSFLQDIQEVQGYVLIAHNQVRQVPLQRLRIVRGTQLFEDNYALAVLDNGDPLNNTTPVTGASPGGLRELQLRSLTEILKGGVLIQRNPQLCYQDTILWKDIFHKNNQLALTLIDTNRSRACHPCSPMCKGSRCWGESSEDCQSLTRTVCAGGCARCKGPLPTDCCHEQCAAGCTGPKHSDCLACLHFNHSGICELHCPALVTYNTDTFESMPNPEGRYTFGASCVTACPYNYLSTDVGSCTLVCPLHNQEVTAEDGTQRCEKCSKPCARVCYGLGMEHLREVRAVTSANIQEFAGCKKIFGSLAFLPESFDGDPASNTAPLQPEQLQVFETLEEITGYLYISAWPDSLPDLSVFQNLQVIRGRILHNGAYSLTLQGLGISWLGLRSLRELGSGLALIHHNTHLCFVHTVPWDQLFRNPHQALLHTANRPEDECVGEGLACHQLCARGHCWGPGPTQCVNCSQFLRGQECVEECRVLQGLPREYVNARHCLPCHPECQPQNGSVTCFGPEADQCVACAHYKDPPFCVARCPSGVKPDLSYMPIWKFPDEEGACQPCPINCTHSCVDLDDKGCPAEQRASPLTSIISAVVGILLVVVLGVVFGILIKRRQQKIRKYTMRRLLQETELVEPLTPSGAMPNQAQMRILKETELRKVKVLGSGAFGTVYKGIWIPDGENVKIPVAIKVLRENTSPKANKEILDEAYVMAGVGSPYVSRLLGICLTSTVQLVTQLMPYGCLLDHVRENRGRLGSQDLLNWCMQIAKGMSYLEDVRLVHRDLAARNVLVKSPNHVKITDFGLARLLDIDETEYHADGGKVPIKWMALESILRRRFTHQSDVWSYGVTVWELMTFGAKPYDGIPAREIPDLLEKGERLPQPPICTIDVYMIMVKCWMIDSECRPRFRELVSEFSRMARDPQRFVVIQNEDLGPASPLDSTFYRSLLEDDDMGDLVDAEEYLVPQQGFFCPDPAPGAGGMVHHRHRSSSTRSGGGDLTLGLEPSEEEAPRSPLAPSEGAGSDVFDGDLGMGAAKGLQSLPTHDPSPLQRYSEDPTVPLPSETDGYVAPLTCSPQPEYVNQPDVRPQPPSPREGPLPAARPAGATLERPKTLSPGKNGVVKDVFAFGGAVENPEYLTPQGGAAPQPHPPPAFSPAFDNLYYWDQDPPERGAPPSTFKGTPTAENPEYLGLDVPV

[23] = target: Receptor tyrosine-protein kinase erbB-4 (Homo sapiens, UniProt Q15303); test: Inhibition of recombinant N-terminal GST-tagged human ErbB4 cytoplasmic domain expressed in baculovirus expression system by Z-LYTE assay
CYP2C19 = CYP2C19 (Homo sapiens, UniProt P33261); test: Residual activity of CYP2C19 in human liver microsomes at 10 uM using S-mephenytoin 4-hydroxylase as substrate preincubated for 5 mins followed by NADPH addition measured after 15 mins by LC/MS/MS analysis relative to control; conditions: probe S-mephenytoin (4-hydroxylation)
CYP2C19, sequence (P33261 whole entry): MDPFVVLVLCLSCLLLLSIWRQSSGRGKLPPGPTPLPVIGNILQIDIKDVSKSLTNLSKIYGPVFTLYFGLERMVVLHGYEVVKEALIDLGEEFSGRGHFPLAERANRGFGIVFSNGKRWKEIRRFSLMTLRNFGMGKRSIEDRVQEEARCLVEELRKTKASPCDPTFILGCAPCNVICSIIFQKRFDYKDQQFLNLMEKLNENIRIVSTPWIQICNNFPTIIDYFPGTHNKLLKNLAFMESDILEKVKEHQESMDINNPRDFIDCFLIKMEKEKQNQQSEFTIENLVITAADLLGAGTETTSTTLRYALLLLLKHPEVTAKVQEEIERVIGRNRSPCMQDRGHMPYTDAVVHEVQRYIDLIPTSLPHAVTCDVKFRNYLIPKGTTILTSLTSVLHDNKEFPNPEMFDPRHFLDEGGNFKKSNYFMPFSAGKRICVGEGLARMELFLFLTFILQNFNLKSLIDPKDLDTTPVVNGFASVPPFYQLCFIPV

CYP2D6 = CYP2D6 (Homo sapiens, UniProt P10635); test: Residual activity of CYP2D6 in human liver microsomes at 10 uM using dextromethorphan O-demethylase as substrate preincubated for 5 mins followed by NADPH addition measured after 15 mins by LC/MS/MS analysis relative to control; conditions: probe dextromethorphan (O-demethylation)

## C=CC(=O)Nc1cc(Nc2ncc(Cl)c(Nc3ccccc3S(=O)(=O)C(C)C)n2)c(OC)cc1N(C)CCN(C)C
[1]
  Cmax: 520 ng/mL
[2]
  bioavailability: 24%
[3]
  Activity: 5.5%
[4]
  Activity: 4.2%
[5]
  Activity: 39%
[6]
  Activity: 83%
[7]
  Activity: 99%
[8]
  Activity: 92%
[9]
  Activity: 0%
[10]
  Activity: 82%
[11]
  Activity: 96%
[12]
  Activity: 14%
[13]
  Activity: 33%
[14]
  Activity: 100%
[15]
  Activity: 86%
[16]
  Activity: 41%
[17]
  Activity: 100%
[18]
  Activity: 85%
[19]
  Activity: 15%
[20]
  Activity: 82%
[21]
  Activity: 94%
[22]
  IC50: 37 nM
[23]
  IC50: 3 nM
CYP2C19
  Activity at […], 10 µM: 86%
CYP2D6
  Activity at […], 10 µM: 90%
